According to ChEMBL document CHEMBL1146274, “Serendipitous discovery of novel imidazolopyrazole scaffold as selective androgen receptor modulators” (2007):

Legend:
Rattus norvegicus [1] = species on record: Rattus norvegicus; assay: Inhibition of testosterone-enhanced ventral prostate weight in castrated immature Sprague-Dawley rat; format: functional, Prostate gland; design: concentration or dose not given beside the values
Summary of the method: (§1)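 This was an antagonist mode in castrated immature male rats. Animals were dosed orally once daily for 5 days at 2 mg/day in 20% cyclodextrin, together with testosterone propionate 0.1 mg/day (about 1.3 mg/kg) subcutaneously in sesame oil, n = 3 per group. Percent inhibition of prostate weight was scaled with the vehicle group set to 100% and the testosterone-alone group set to 0%.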

Rattus norvegicus [2] = assay: Anabolic activity assessed as stimulation of levator ani muscle weight in castrated immature Sprague-Dawley rat at 2 mg/day, po by Hersherberger assay
Rattus norvegicus [3] = assay: Androgenic activity in castrated immature Sprague-Dawley rat assessed as ventral prostate weight stimulation at 2 mg/day, po by Hersherberger assay; format: functional, Prostate gland
Summary of the method: (§2)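 Castrated immature male rats were given oral doses once daily for 5 days in 20% cyclodextrin vehicle, n = 3 per group. Ventral prostate weight was normalized to the vehicle control. Percent stimulation was scaled with the vehicle group set to 0% and the testosterone-alone group set to 100%.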

Rattus norvegicus [4] = assay: Inhibition of ventral prostate weight in castrated immature Sprague-Dawley rat at 2 mg/day, po; format: functional, Prostate gland; design: scale not given: the % may be the effect or the level left; summary of the method: as §1
Rattus norvegicus [5] = assay: Anabolic activity assessed as stimulation of levator ani muscle weight in sc dosed castrated immature Sprague-Dawley rat by Hersherberger assay; format: functional; conditions: in the assay text read “po dosed” for “sc dosed”
Summary of the method: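 Castrated immature male rats received testosterone propionate by subcutaneous injection at the nape of the neck, 5 mg/kg in sesame oil. Levator ani weight was measured as percent stimulation, with the vehicle control set to 0% and the testosterone-alone group set to 100%.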

Rattus norvegicus [6] = species on record: Rattus norvegicus; assay: Androgenic activity in castrated immature Sprague-Dawley rat assessed as ventral prostate weight stimulation at 3 mg/ day by Hersherberger assay; format: functional, Prostate gland; summary of the method: as §2
Rattus norvegicus [7] = assay: Anabolic activity assessed as stimulation of levator ani muscle weight in castrated immature Sprague-Dawley rat at 5 mg/day, sc by Hersherberger assay; format: functional
Summary of the method: (§3)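 Castrated immature male rats; agent given subcutaneously by injection at the nape of the neck in sesame oil. Compounds in the same table were dosed once daily for 5 days with N = 3/group. Tissue weight is expressed as percent stimulation, with the vehicle-treated control set to 0% and the testosterone-alone control set to 100%.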

Rattus norvegicus [8] = assay: Androgenic activity in castrated immature Sprague-Dawley rat assessed as ventral prostate weight stimulation at 5 mg/day, sc by Hersherberger assay; format: functional, Prostate gland; summary of the method: as §3

Q: How did the Inhibition (Rattus norvegicus [1]) turn out when `C[C@](O)(CS(=O)(=O)c1ccc(F)cc1)C(=O)Nc1ccc(C#N)c(C(F)(F)F)c1` [(R)-BICALUTAMIDE] was run?
A: 70%

Q: Which Activity (Rattus norvegicus [2]) does the source give for `CC1(/C(=N/c2ccc(C#N)c(C(F)(F)F)c2)NO)CC(C(F)(F)F)=NN1` (centres undefined) here?
A: <10%

Q: And the Inhibition (Rattus norvegicus [1])?
A: <10%

Q: What about the Activity (Rattus norvegicus [3]) of the same compound?
A: <10%

Q: `CON/C(=N\c1ccc(C#N)c(C(F)(F)F)c1)C1(C)CC(C(F)(F)F)=NN1` (centres undefined) was tested. Which Activity (Rattus norvegicus [2]) did it give?
A: 23%

Q: And the Inhibition (Rattus norvegicus [1])?
A: <10%

Q: What about the Activity (Rattus norvegicus [3]) of the same compound?
A: 14%

Q: For `CC12CC(c3c(F)c(F)c(F)c(F)c3F)=NN1C(N)=N/C2=N\c1ccc(C#N)c(C(F)(F)F)c1` (centres undefined), which Activity (Rattus norvegicus [2]) is on record?
A: 21%

Q: And the Inhibition (Rattus norvegicus [1])?
A: <10%

Q: And the Activity (Rattus norvegicus [3])?
A: <10%

Q: What does the source list for `CCN/C(=N\c1ccc(C#N)c(C(F)(F)F)c1)C1(C)CC(C(F)(F)F)=NN1` (centres undefined)?
A: Activity (Rattus norvegicus [2]): 50%; Inhibition (Rattus norvegicus [1]): 18%; Activity (Rattus norvegicus [3]): <10%

Q: Which results are given for `CN/C(=N\c1ccc(C#N)c(C(F)(F)F)c1)C1(C)CC(C(F)(F)F)=NN1` (centres undefined)?
A: Activity (Rattus norvegicus [4]): 15%; Activity (Rattus norvegicus [2]): 17%; Inhibition (Rattus norvegicus [1]): 15%

Q: Which Activity (Rattus norvegicus [2]) does the source give for `CCOC(=O)C1=NN2C(N)=N/C(=N\c3ccc(C#N)c(C(F)(F)F)c3)C2(C)C1` (centres undefined) here?
A: <10%

Q: And the Inhibition (Rattus norvegicus [1])?
A: <10%

Q: What about the Activity (Rattus norvegicus [3]) of the same compound?
A: <10%

Q: With `CC12CC(C(F)(F)F)=NN1C(=N)O/C2=N\c1ccc(C#N)c(C(F)(F)F)c1` (centres undefined) as the compound, how does the Activity (Rattus norvegicus [2]) read?
A: 29%

Q: And the Activity (Rattus norvegicus [3])?
A: 55%

Q: What does the source list for `CCN(CC)/C(=N\c1ccc(C#N)c(C(F)(F)F)c1)C1(C)CC(C(F)(F)F)=NN1` (centres undefined)?
A: Activity (Rattus norvegicus [2]): 32%; Inhibition (Rattus norvegicus [1]): <10%; Activity (Rattus norvegicus [3]): 22%

Q: What does the source list for `CC12CC(C(F)(F)F)=NN1C(NC(=O)C(F)(F)F)=N/C2=N\c1ccc(C#N)c(C(F)(F)F)c1` (centres undefined)?
A: Activity (Rattus norvegicus [2]): 61%; Inhibition (Rattus norvegicus [1]): 31%; Activity (Rattus norvegicus [3]): 55%

Q: How did the Activity (Rattus norvegicus [2]) turn out when `CCc1c(/N=C2\N=C(N)N3N=C(C(F)(F)F)CC23C)ccc(C#N)c1C(F)(F)F` (centres undefined) was run?
A: 19%

Q: And the Inhibition (Rattus norvegicus [1])?
A: <10%

Q: And the Activity (Rattus norvegicus [3])?
A: <10%

Q: What does the source list for `C[C@]12CC(C(F)(F)F)=NN1C(N)=N/C2=N\c1ccc(C#N)c(C(F)(F)F)c1`?
A: ED50 (Rattus norvegicus [5]): 0.07 mg/day; Activity (Rattus norvegicus [2]): 91%; Activity (Rattus norvegicus [6]): 36%; Inhibition (Rattus norvegicus [1]): 30%

Q: How did the ED50 (Rattus norvegicus [5]) turn out when `C[C@@]12CC(C(F)(F)F)=NN1C(N)=N/C2=N\c1ccc(C#N)c(C(F)(F)F)c1` was run?
A: 0.85 mg/day

Q: And the Activity (Rattus norvegicus [2])?
A: 72%

Q: And the Activity (Rattus norvegicus [6])?
A: 29%

Q: And the Inhibition (Rattus norvegicus [1])?
A: <10%

Q: `CC12CC(C(F)(F)F)=NN1C(N)=N/C2=N\c1ccc(Br)c(C(F)(F)F)c1` (centres undefined) was tested. Which Activity (Rattus norvegicus [2]) did it give?
A: <10%

Q: And the Inhibition (Rattus norvegicus [1])?
A: <10%

Q: What about the Activity (Rattus norvegicus [3]) of the same compound?
A: <10%

Q: With `CC1(/C(=N/c2ccc(C#N)c(C(F)(F)F)c2)N2CCCC2)CC(C(F)(F)F)=NN1` (centres undefined) as the compound, how does the Activity (Rattus norvegicus [2]) read?
A: <10%

Q: What about the Inhibition (Rattus norvegicus [1]) of the same compound?
A: <10%

Q: What about the Activity (Rattus norvegicus [3]) of the same compound?
A: <10%

Q: Which results are given for `CC1(/C(=N/c2ccc(C#N)c(C(F)(F)F)c2)NS(C)(=O)=O)CC(C(F)(F)F)=NN1` (centres undefined)?
A: Activity (Rattus norvegicus [2]): <10%; Inhibition (Rattus norvegicus [1]): <10%; Activity (Rattus norvegicus [3]): <10%

Q: Which results are given for `CCC12CC(C(F)(F)F)=NN1C(N)=N/C2=N\c1ccc(C#N)c(C(F)(F)F)c1` (centres undefined)?
A: Activity (Rattus norvegicus [2]): 16%; Inhibition (Rattus norvegicus [1]): <10%; Activity (Rattus norvegicus [3]): <10%

Q: Which Activity (Rattus norvegicus [2]) does the source give for `CC1(/C(N)=N/c2ccc(C#N)c(C(F)(F)F)c2)CC(C(F)(F)F)=NN1` (centres undefined) here?
A: 76%

Q: And the Inhibition (Rattus norvegicus [1])?
A: 20%

Q: What about the Activity (Rattus norvegicus [3]) of the same compound?
A: 39%

Q: What does the source list for `CCC(=O)O[C@H]1CC[C@H]2[C@@H]3CCC4=CC(=O)CC[C@]4(C)[C@H]3CC[C@]12C` [TESTOSTERONE PROPIONATE]?
A: Activity (Rattus norvegicus [7]): 100%; Activity (Rattus norvegicus [8]): 100%

Q: With `CC12CC(C(F)(F)F)=NN1C(N)=N/C2=N\c1ccc([N+](=O)[O-])c(C(F)(F)F)c1` (centres undefined) as the compound, how does the Activity (Rattus norvegicus [2]) read?
A: <10%

Q: And the Inhibition (Rattus norvegicus [1])?
A: <10%

Q: And the Activity (Rattus norvegicus [3])?
A: <10%

Q: Which Activity (Rattus norvegicus [2]) does the source give for `CC12CC=NN1C(N)=N/C2=N\c1ccc(C#N)c(C(F)(F)F)c1` (centres undefined) here?
A: <10%

Q: What about the Inhibition (Rattus norvegicus [1]) of the same compound?
A: <10%

Q: And the Activity (Rattus norvegicus [3])?
A: <10%

Q: Which Activity (Rattus norvegicus [2]) does the source give for `CC12CC(C(F)(F)F)=NN1C(N)=N/C2=N\c1ccc(Cl)c(Cl)c1` (centres undefined) here?
A: <10%

Q: What about the Inhibition (Rattus norvegicus [1]) of the same compound?
A: 31%

Q: And the Activity (Rattus norvegicus [3])?
A: <10%
